Calls of active or inactive are those of the source. The calls are words filed in the database; no cut-off is given here.
Assays:
[1] = Clearance in cynomolgus monkey at 0.5 mg/kg, iv administered as single dose measured up to 24 hrs post dose by LC-MS/MS analysis; assay type: ADME, organism-based, Macaca fascicularis; settings: in vivo
Mus musculus [2] = assay: Toxicity in C57BL/6J mouse assessed as induction of hypoglycemia effect at 1 mg/kg, po administered 1 hr prior to glucose challenge measured after 120 mins by IPGTT; assay type: organism-based; settings: in vivo, 2 h
[3] = Stability in rat liver microsomes assessed as parent compound remaining at 1 to 3 uM incubated for 20 mins in presence NADPH measured up to 90 mins by LC/MS/MS analysis; assay type: ADME, microsome; settings: liver microsomes, read-out: Stability
In short: (§1)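 Human or rat liver microsomal incubations. The read-outs were % parent remaining, % D-ring dealkylation metabolites, % GSH adducts, and half-life (min). The metabolites followed were CYP450-mediated oxidative de-alkylation products (phenols) and GSH conjugates.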

[4] = molecular target: T1, Amine oxidase [flavin-containing] B (Homo sapiens, UniProt P27338); assay: Inhibition of MAO-B (unknown origin)
T1 sequence (P27338 whole entry): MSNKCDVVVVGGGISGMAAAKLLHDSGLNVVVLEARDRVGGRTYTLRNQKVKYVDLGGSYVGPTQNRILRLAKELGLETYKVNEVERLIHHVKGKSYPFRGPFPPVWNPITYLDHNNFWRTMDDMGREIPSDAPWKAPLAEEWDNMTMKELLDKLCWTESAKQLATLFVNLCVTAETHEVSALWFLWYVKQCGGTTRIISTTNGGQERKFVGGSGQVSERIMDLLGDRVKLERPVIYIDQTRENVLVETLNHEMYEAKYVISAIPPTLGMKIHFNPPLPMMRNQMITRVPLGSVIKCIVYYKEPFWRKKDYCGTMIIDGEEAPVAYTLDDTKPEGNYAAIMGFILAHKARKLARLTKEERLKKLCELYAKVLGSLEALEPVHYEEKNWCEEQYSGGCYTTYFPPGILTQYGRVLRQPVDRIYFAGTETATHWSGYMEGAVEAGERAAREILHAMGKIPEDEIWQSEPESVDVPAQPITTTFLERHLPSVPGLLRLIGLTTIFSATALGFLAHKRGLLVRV

Mus musculus [5] = assay: Antidiabetic activity in C57BL/6J mouse assessed as glucose lowering effect at 0.1 mg/kg, po administered 1 hr prior to glucose challenge measured after 120 mins by IPGTT; assay type: functional, organism-based
[6] = Oral bioavailability in Beagle dog at 1 mg/kg administered via gavage as single dose measured up to 24 hrs post dose by LC-MS/MS analysis; assay type: ADME, organism-based, Canis lupus familiaris; settings: in vivo
[7] = Half life in cynomolgus monkey at 0.5 mg/kg, iv administered as single dose measured up to 24 hrs post dose by LC-MS/MS analysis; assay type: ADME, organism-based, Macaca fascicularis; settings: in vivo
[8] = Volume of distribution at steady state in CD1 mouse at 1 mg/kg, iv via bolus dose or 1 mg/kg, po administered as single dose measured up to 24 hrs post dose by LC-MS/MS analysis; assay type: ADME, organism-based; settings: in vivo, read-out: Vdss
Mus musculus [9] = assay: Antidiabetic activity in C57BL/6J mouse assessed as increase in plasma insulin levels at 3 mg/kg, po administered 1 hr prior to glucose challenge measured after 120 mins during OGTT by ELISA; assay type: functional, organism-based
[10] = molecular target: Free fatty acid receptor 1 (Homo sapiens, UniProt O14842); assay: Agonist activity at human GPR40 expressed in CHOA12 cells assessed as induction of Ca2+ mobilization by FLIPR assay; assay type: functional, cell-based
[11] = Tmax in Beagle dog at 1 mg/kg, po administered as single dose measured up to 24 hrs post dose by LC-MS/MS analysis; assay type: ADME, organism-based, Canis lupus familiaris; settings: in vivo
[12] = Oral bioavailability in cynomolgus monkey at 1 mg/kg administered via gavage as single dose measured up to 24 hrs post dose by LC-MS/MS analysis; assay type: ADME, organism-based, Macaca fascicularis; settings: in vivo
[13] = Cmax in Beagle dog at 1 mg/kg, po administered as single dose measured up to 24 hrs post dose by LC-MS/MS analysis; assay type: ADME, organism-based, Canis lupus familiaris; set-up: dose 1 mg/kg, route oral; settings: in vivo
[14] = Tmax in Sprague-Dawley rat at 3 mg/kg, po administered as single dose measured up to 24 hrs post dose by LC-MS/MS analysis; assay type: ADME, organism-based; settings: in vivo
[15] = Half life in Sprague-Dawley rat at 1 mg/kg, iv administered as single dose measured up to 24 hrs post dose by LC-MS/MS analysis; assay type: ADME, organism-based; settings: in vivo
Mus musculus [16] = assay: Antidiabetic activity in C57BL/6J mouse assessed as reduction in plasma glucose excursion at 3 mg/kg, po administered 1 hr prior to glucose challenge measured after 120 mins in presence of DPP4 inhibitor BMS-538305 by OGTT assay; assay type: functional, organism-based
Mus musculus [17] = assay: Antidiabetic activity in C57BL/6J mouse assessed as effect on active GLP-1 levels at 3 mg/kg, po administered 1 hr prior to glucose challenge measured after 120 mins during OGTT assay by ELISA; assay type: functional, organism-based
[18] = Half life in CD1 mouse at 1 mg/kg, iv administered as bolus dose or 1 mg/kg, po administered as single dose measured up to 24 hrs post dose by LC-MS/MS analysis; assay type: ADME, organism-based; settings: in vivo
Mus musculus [19] = assay: Antidiabetic activity in C57BL/6J mouse assessed as increase in active GLP-1 levels at 3 mg/kg, po administered 1 hr prior to glucose challenge measured after 120 mins in presence of DPP4 inhibitor BMS-538305 during OGTT assay by ELISA; assay type: functional, organism-based
[20] = molecular target: Voltage-gated inwardly rectifying potassium channel KCNH2 (Homo sapiens, UniProt Q12809); assay: Inhibition of human ERG (unknown origin) at <10 uM
[21] = Tmax in cynomolgus monkey at 1 mg/kg, po administered as single dose measured up to 24 hrs post dose by LC-MS/MS analysis; assay type: ADME, organism-based, Macaca fascicularis; settings: in vivo
[22] = Cmax in cynomolgus monkey at 1 mg/kg, po administered as single dose measured up to 24 hrs post dose by LC-MS/MS analysis; assay type: ADME, organism-based, Macaca fascicularis; set-up: dose 1 mg/kg, route oral; settings: in vivo
[23] = Volume of distribution at steady state in cynomolgus monkey at 0.5 mg/kg, iv administered as single dose measured up to 24 hrs post dose by LC-MS/MS analysis; assay type: ADME, organism-based, Macaca fascicularis; settings: in vivo, read-out: Vdss
[24] = Half life in human liver microsomes at 1 to 3 uM incubated for 20 mins in presence NADPH measured up to 90 mins by LC/MS/MS analysis; assay type: ADME, microsome; settings: liver microsomes
[25] = Oral bioavailability in Sprague-Dawley rat at 3 mg/kg administered via gavage as single dose measured up to 24 hrs post dose by LC-MS/MS analysis; assay type: ADME, organism-based; settings: in vivo
[26] = Stability in human liver microsomes assessed as parent compound remaining at 1 to 3 uM incubated for 20 mins in presence NADPH measured up to 90 mins by LC/MS/MS analysis; assay type: ADME, microsome; settings: liver microsomes, read-out: Stability; in short: as §1
[27] = Oral bioavailability in C57BL6 mouse at 1 mg/kg administered as single dose measured up to 24 hrs post dose by LC-MS/MS analysis; assay type: ADME, organism-based; settings: in vivo
[28] = Cmax in C57BL6 mouse at 1 mg/kg, po administered as single dose measured up to 24 hrs post dose by LC-MS/MS analysis; assay type: ADME, organism-based; set-up: dose 1 mg/kg, route oral; settings: in vivo
[29] = Half life in rat liver microsomes at 1 to 3 uM incubated for 20 mins in presence NADPH measured up to 90 mins by LC/MS/MS analysis; assay type: ADME, microsome; settings: liver microsomes

Sequence of Free fatty acid receptor 1 (O14842 whole entry): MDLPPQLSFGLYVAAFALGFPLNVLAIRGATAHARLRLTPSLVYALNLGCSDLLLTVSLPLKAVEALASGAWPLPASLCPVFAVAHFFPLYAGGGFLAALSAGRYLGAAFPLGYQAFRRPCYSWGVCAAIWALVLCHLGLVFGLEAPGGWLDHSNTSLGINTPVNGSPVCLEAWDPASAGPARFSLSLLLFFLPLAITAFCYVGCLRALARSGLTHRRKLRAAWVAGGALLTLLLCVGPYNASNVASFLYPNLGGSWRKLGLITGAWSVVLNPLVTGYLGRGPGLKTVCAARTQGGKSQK
Sequence of Voltage-gated inwardly rectifying potassium channel KCNH2 (Q12809 whole entry): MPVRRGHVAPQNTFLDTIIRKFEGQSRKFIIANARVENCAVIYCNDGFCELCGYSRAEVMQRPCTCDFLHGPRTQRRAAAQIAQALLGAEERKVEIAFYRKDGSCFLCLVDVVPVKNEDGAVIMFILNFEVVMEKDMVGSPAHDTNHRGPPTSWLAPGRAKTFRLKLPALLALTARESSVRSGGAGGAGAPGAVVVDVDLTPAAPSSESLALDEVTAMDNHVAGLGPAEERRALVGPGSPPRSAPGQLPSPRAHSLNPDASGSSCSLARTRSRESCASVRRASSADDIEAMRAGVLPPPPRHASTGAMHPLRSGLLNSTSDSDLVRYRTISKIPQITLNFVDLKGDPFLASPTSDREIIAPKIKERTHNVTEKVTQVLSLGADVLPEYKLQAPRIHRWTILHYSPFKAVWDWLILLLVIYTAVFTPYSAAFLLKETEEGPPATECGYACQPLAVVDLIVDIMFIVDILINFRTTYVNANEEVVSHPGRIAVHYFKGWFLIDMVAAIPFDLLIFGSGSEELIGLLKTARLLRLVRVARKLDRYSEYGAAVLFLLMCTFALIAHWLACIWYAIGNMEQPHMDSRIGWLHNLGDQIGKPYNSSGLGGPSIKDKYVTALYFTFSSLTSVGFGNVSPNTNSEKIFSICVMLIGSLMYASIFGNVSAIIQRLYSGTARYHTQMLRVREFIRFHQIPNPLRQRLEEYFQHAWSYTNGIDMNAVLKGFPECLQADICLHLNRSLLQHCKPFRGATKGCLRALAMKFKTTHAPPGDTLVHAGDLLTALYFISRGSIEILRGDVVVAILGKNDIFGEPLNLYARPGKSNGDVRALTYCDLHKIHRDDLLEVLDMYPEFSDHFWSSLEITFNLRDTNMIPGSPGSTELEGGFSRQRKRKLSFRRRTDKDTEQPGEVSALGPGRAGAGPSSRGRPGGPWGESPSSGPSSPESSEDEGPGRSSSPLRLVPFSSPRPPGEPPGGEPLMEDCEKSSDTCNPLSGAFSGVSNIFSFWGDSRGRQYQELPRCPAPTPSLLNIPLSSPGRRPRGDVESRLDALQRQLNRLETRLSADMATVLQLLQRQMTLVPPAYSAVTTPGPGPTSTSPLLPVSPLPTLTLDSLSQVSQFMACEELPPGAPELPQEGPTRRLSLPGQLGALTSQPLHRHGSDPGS

SMILES: COc1cc(N2CC[C@@H](Oc3ccc(N4N=C(C(F)(F)F)[C@@H](C)[C@@H]4CC(=O)O)cc3)[C@H](C)C2)c(Cl)cn1
- clearance [1]: 0.7 mL/min/kg
- Activity (Mus musculus [2]): Non-Toxic
- remaining at 20 min, up to 3 µM [3]: 75%
- IC50 [4]: 6 µM
- Activity (Mus musculus [5]): Active
- bioavailability [6]: 62%
- half-life [7]: 13 h
- Vd [8]: 0.4 L/kg
- Activity (Mus musculus [9]): Active
- EC50 [10]: 0.07 µM
- Tmax [11]: 0.8 h
- bioavailability [12]: 61%
- Cmax [13]: 1200 nM
- Tmax [14]: 1.3 h
- half-life [15]: 4 h
- Activity (Mus musculus [16]): Active
- Activity (Mus musculus [17]): inactive
- half-life [18]: 3.1 h
- Activity (Mus musculus [19]): Active
- inhibition (INH) [20]: Not Active
- Tmax [21]: 5 h
- Cmax [22]: 1400 nM
- Vd [23]: 0.7 L/kg
- half-life [24]: 1.7 h
- bioavailability [25]: 47%
- remaining at 20 min, up to 3 µM [26]: 89%
- bioavailability [27]: 100%
- Cmax [28]: 6000 nM
- half-life [29]: 1.35 h
